Shown are actives, neighbours in structure and some others; about 2.1% of the full set was active somewhere.
APJ antagonist: antagonists of human apelin receptor APJ, primary screen, CHO-K1 cells, beta-arrestin complementation, luminescence. P35414. inhibition, % at 20 µM. 0.32% of 330,000 active. AID 2521, 2010;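 active = inhibition above about 40% at 20 µM, limit read from the data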;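 also: cells challenged with 10 nM apelin-13 agonist together with compound; plate controls were apelin-13 plus DMSO wells for no effect and DMSO wells lacking apelin-13 for full effect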
m5-HT2A agonist: mouse Htr2a agonists via beta-arrestin recruitment, primary screen, cell-based, luminescence; 5-hydroxytryptamine receptor 2A (Mus musculus), P35363; 0.66% of 360,000 active; activation, % at 7.6 µM; AID 624169, 2012; CHO-K1 mHTR2A beta-arrestin complementation; percent of 30 µM serotonin response;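 active = activation above a run cutoff, the mean activation of all tested compounds plus 3 SD, cut at about 14% in these data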;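 also: 0% = plate median of compound wells and 100% = 30 µM serotonin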
APJ agonist: agonists of human apelin receptor APJ, primary screen, CHO-K1 cells, PathHunter beta-arrestin, luminescence. activation, % at 20 µM. 0.11% of 330,000 active. P35414. 0% DMSO wells, 100% apelin;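 active = activation more than six SD over the plate average, tested at 20 µM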;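 also: 0% = DMSO alone and 100% = apelin-13 at 10 nM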
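Assay system: engineered CHO-K1 APJ arrestin reporter cells; Amount: 1000 CHO-K1 reporter cells seeded per well; Dosing: one dose, 20 µM compound, 1% DMSO; Times: compound stimulation 90 min at 25 °C, detection 60 min; Measured by: luminescent beta-gal fragment complementation, chemiluminescent substrate; Read-out: APJ–arrestin association signal; Controls: DMSO vs Apelin-13 10 nM.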
CXCR6 block: CXCR6 receptor inhibitors, primary screen, cell-based, beta-arrestin, luminescence, CHO-K1 PathHunter, 1536-well | C-X-C chemokine receptor type 6 (Homo sapiens), O00574 | inhibition, % at 20 µM | 0.36% of 360,000 active | AID 602244, 2012; in the data active = inhibition above about 34%, passing the limit was not always enough;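 also: antagonist mode with CXCL16 agonist at 10 nM final; 0% = 10 nM CXCL16 with DMSO and 100% = unstimulated wells without agonist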
CCR6 antag: CCR6 receptor antagonists, primary screen, cell-based, CHO-K1, luminescence, beta-arrestin, uHTS; AID 493098, 2011; 0.49% of 340,000 active; CHO-K1 CCR6 PathHunter beta-arrestin, CCL20-stimulated; C-C chemokine receptor type 6 (Homo sapiens), P51684; inhibition, % at 20 µM;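 active = compounds whose inhibition of the agonist-driven luminescence signal at 20 µM reaches about 50%, limit read from the data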;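 also: cells stimulated with CCL20 at 14 nM final; plate controls were DMSO with CCL20 for no effect and DMSO without agonist for full effect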
EBI2 antag: EBI2 receptor antagonists, beta-arrestin recruitment, primary screen, cell-based, luminescence, 7a,25-OHC stimulation, uHTS; G-protein coupled receptor 183 (Homo sapiens), P32249; 7a,25-OHC stimulated; inhibition, % at 5 µM; 0.81% of 360,000 active; AID 651636, 2012; in the data active = inhibition above about 38%;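 also: enzyme fragment complementation signal reports receptor beta-arrestin coupling in cells; 0% = agonist plus DMSO wells and 100% = wells without agonist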
OPRM1 ag: OPRM1 agonists via beta-arrestin recruitment, confirmation, counter-screen for mouse HTR2A agonist project, cell-based, luminescence, single concentration; shares compounds with m5-HT2A agonist; U2OS OPRM1 beta-arrestin PathHunter; DMSO 0%, DAMGO 9.3 µM 100%; activation, % at 9.3 µM; 5.3% of 2,300 active; AID 624380, 2012;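 active = mean activation above the mean of DMSO-only wells plus 3 SD, cut at about 0.5% in these data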
Target sequence (P35372 whole entry, looked up): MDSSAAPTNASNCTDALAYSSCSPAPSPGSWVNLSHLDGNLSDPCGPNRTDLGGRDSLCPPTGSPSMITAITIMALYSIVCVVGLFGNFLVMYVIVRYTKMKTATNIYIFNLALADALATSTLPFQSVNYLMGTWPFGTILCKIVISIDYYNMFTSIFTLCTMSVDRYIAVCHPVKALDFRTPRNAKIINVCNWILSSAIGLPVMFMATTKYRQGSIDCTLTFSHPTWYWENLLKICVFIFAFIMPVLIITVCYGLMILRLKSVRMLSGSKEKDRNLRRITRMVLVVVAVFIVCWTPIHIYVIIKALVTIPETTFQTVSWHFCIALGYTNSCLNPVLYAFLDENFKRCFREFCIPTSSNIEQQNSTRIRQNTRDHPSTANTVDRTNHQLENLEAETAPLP
HTR2A ag conf: mouse HTR2A agonists, beta-arrestin recruitment, confirmation, cell-based, luminescence, CHO-K1 PathHunter, triplicate; shares compounds with m5-HT2A agonist; DMSO 0%, 30 µM serotonin 100%; activation, % at 7.6 µM; 19% of 2,300 active; AID 624381, 2012;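 active = mean activation across triplicates above the hit threshold derived in the original primary screen, cut at about 15% in these data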
An asterisk follows results filed as active; . = no result given; ! = a repeat was not active.

SMILES	APJ antagonist	m5-HT2A agonist	APJ agonist	CXCR6 block	CCR6 antag	EBI2 antag	OPRM1 ag	HTR2A ag conf
COCc1cccc(-c2csc(C(NC(C)=O)c3ccc(F)c(F)c3)n2)c1 (stereo unspecified)	.	-2	.	-6	.	-9	.	.
CC1(C)N=C(N)N=C(N)N1c1cc(Cl)ccc1Cl	.	23*	.	-3	.	-22	0	-1
O=C(Cc1ccc(NC(=O)C2CCCN(C(=O)C3CCC3)C2)cc1)Nc1ccc(C(=O)N2CCOCC2)cc1 (stereo unspecified)	.	17*	.	2	-3	-11	0	1
Cc1ccccc1NC(=O)c1cc([N+](=O)[O-])ccc1NCCN1C(=O)CCC1=O	-9	3	-4	-2	7	0	.	.
C[N+](C)(CCOc1ccccc1)Cc1ccccc1	.	35*	.	-30	-8	-18	1.6*	3
COc1cc(/C=N/NC(=O)c2nc(-c3ccccc3)n(-c3ccccc3)n2)ccc1O	-25	-4	-1	-4	8	6	.	.
NC(=O)c1c(NC(=O)c2ccncc2)sc2c1CCCC2	1	18*	1	-2	10	-12	0	5
Cc1nc(SCC(=O)N2CCN(C(=O)c3cccs3)CC2)c2c(C)c(C)sc2n1	-2	16*	-2	-12	13	-10	-1	1
CCOC(=O)C1CCN(C(=O)COC(=O)CNS(=O)(=O)c2ccc(SC)c([N+](=O)[O-])c2)CC1	.	6	.	-4	-4	1	.	.
CCOC(=O)C1=CCN(Cc2ccccc2)CC1	13	19*	-4	4	0	-8	0	80*
O=C1C2CCc3ccccc3C2N1c1ccccc1 (stereo unspecified)	7	18*	-2	-2	3	-3	0	-4
CCOc1ccc(C(=O)NC(=S)Nc2ccccc2N2CCCCC2)cc1[N+](=O)[O-]	21	2	0	12	23	15	.	.
CCO[C@@H]1OC(C(=O)N2CCN(Cc3ccccc3)CC2)=C[C@H](c2ccc(C(F)(F)F)cc2)[C@H]1CCCO	3	-4	-5	28	29	17	.	.
CNC(=O)Oc1ccc2c(c1)[C@]1(C)CCN(C)[C@@H]1N2C	0	20*!	-2	-3	-9	-2	-1	-1
CC(C)N=c1scc(-c2ccco2)n1/N=C/c1ccc(O)c(O)c1	3	18*	2	5	7	19	1.1*	10
O=C1NC2CCCCC2C(=O)N1OS(=O)(=O)c1ccccc1 (stereo unspecified)	.	-5	.	-4	11	-3	.	.
Cc1ccccc1N(CC(=O)NCCSc1ccccn1)S(=O)(=O)c1ccccc1	4	-1	0	-3	-1	8	.	.
COc1ccc(OC)c(C2C(C(=O)Nc3ccccc3OC)=C(C)Nc3nc(CCCO)nn32)c1 (stereo unspecified)	18	5	-3	3	6	3	.	.
CCOC(=O)NC(=O)COC(=O)CNC(=O)c1cccc(OC)c1	11	20*	1	-1	2	-4	-1	-3
CCOC(=O)c1nn(-c2ccccc2)c2nc(-c3ccc(OC)cc3)c(C#N)c(=O)n12	-8	19*	-4	11	14	10	0.6*	8
